What all share (assay type): functional
The species named for test [1] is Cavia porcellus. Put plainly: Results of Open epicutaneous test (OET) in guinea pigs sensitized by bi […] (3) and expressed as No. of sensitive animals out of 8 animals tested. An outline of the steps: (§1)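 Guinea pigs sensitized by an injection repeated 4 times on alternate days, followed by 15 days rest before open epicutaneous challenge. Controls received intradermal 1:1 FCA-saline emulsion on alternate days, five injections in all. Irritation thresholds were first set on FCA-injected controls using the elicitation procedure. Read-out was average skin reaction and number of sensitive animals.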

The species named for test [2] is Cavia porcellus. Put plainly: Open epicutaneous test (OET) was conducted using 0.72 M compound deposited on a circular shaved flank of guinea pig sensitized by double […] (3); no reaction. An outline of the steps:
as §1

The species named for test [3] is Cavia porcellus. Put plainly: Open epicutaneous test (OET) was conducted using 0.72 M compound deposited on a circular shaved flank of guinea pig sensitized by mono […] (18); no reaction. The method in brief: as §1
The species entered for test [4] is Cavia porcellus. The test can be described thus: Open epicutaneous test (OET) was conducted using 0.72 M compound deposited on a circular shaved flank of guinea pig sensitized by mono […] (19); erythema plus swelling going well beyond test area. An outline of the steps:
as §1

The species named for test [5] is Cavia porcellus. The test can be described thus: Results of Open epicutaneous test (OET) in guinea pigs sensitized by mono […] (18) and expressed as No. of sensitive animals out of 8 animals tested. The method in brief:
as §1

The species entered for test [6] is Cavia porcellus. Put plainly: Open epicutaneous test (OET) was conducted using 0.72 M compound deposited on a circular shaved flank of guinea pig sensitized by mixture of mono […] (18) and (19); erythema on the test area. An outline of the steps:
as §1

Test [7] is filed under the species Cavia porcellus. Put plainly: Results of Open epicutaneous test (OET) in guinea pigs sensitized by mixture of mono […] (18) and (19) and expressed as No. of sensitive animals out of 8 animals tested. An outline of the steps:
as §1

For test [8], the species on record is Cavia porcellus. The test can be described thus: Results of Open epicutaneous test (OET) in guinea pigs sensitized by mono […] (19) and expressed as No. of sensitive animals out of 8 animals tested. The method in brief: as §1
The species entered for test [9] is Cavia porcellus. Put plainly: Open epicutaneous test (OET) was conducted using 0.72 M compound deposited on a circular shaved flank of guinea pig sensitized by mono […] (19); no reaction. The following applies: in the assay text read “0.072 M” for “0.72 M”. The method in brief:
as §1

The species entered for test [10] is Cavia porcellus. Put plainly: Open epicutaneous test (OET) was conducted using 0.72 M compound deposited on a circular shaved flank of guinea pig sensitized by bi […] (3); erythema on the test area. The conditions noted are these: in the assay text read “0.072 M” for “0.72 M”. An outline of the steps: as §1
The species named for test [11] is Cavia porcellus. The test can be described thus: Open epicutaneous test (OET) was conducted using 0.72 M compound deposited on a circular shaved flank of guinea pig sensitized by mono […] (18); erythema on the test area. The method in brief: as §1

A value given as a limit tells only on which side of the number the result lay.

Take `C=C1CC(CCCCCCc2cccc(OC)c2OC)OC1=O` (centres undefined): the “No. of sensitive animals” value in the test filed under Cavia porcellus [1] was 0; in the test filed under Cavia porcellus [5], 0; in the test filed under Cavia porcellus [7], 8; in the test filed under Cavia porcellus [8], 8. For the same molecule, the Average skin reaction is 0 in the test listed under Cavia porcellus [2], 0 in the test listed under Cavia porcellus [3], 2.6 in the test listed under Cavia porcellus [4] and 1.1 in the test filed under Cavia porcellus [6].
Consider `C=C1CC(CCCCCCc2cccc(O)c2O)OC1=O` (centres undefined), for which the “No. of sensitive animals” value in the test filed under Cavia porcellus [1] came out at 6; in the test filed under Cavia porcellus [5], 3; in the test filed under Cavia porcellus [7] it was 8; in the test filed under Cavia porcellus [8], 1. Further, the Average skin reaction in the test listed under Cavia porcellus [3] is recorded as 0.2; in the test filed under Cavia porcellus [9] it was <0.1; in the test listed under Cavia porcellus [6], 0.9; in the test filed under Cavia porcellus [10], 0.9.
Consider `CC1CC(CCCCCCc2cccc(O)c2O)OC1=O` (centres undefined), for which the Average skin reaction in the test listed under Cavia porcellus [11] is listed as 1.4; in the test filed under Cavia porcellus [9] it was 0; in the test filed under Cavia porcellus [6], 1.1; in the test filed under Cavia porcellus [10], 0.8. Further, the “No. of sensitive animals” value in the test filed under Cavia porcellus [1] is 6; in the test listed under Cavia porcellus [5] it was 7; in the test listed under Cavia porcellus [7], 8; in the test listed under Cavia porcellus [8] it was 0.

The values above are taken from ChEMBL document CHEMBL1122069, “Double-head haptens. Synthesis of and experimentally induced contact sensitivity to substances containing two unrelated haptens, pyrocatechol and alpha-methylene-gamma-butyrolactone, in the same molecule” (1982).
